Reference: publication PMC4734807 (International Journal of Nanomedicine, 2016)

Assays:
HepG2 cells = test: Cell apoptosis, Annexin V-FITC/PI flow cytometry; assay type: cell-based, human; conditions: 24 hours
Procedure, shortened: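 HepG2 cells grown in high-glucose DMEM with 10% FBS and 1% antibiotics at 37°C, 5% CO2. Seeded at 2×10^5 cells/mL and incubated 24 h. Then exposed 24 h to nanoparticle suspension or drug solution at 1.2, 5 and 20 μg/mL RBG-equivalent, with 5-fluorouracil 20 μg/mL as control. Cells washed in cold PBS and stained with Annexin V-FITC/PI in binding buffer, 15 min at room temperature, then read by flow cytometry.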

HCa-F cells = test: In vivo therapeutic effect in HCa-F solid tumor-bearing mice; conditions: for IR (tumor growth inhibition rate) / Number of natural deaths / Tumor weight / Volume growth (incremental tumor volume): 2 mg/kg iv once per day for 7 days; for IR (tumor growth inhibition rate): by tumor weight; for Number of natural deaths: eight mice per group; for Tumor weight / Volume growth (incremental tumor volume): n=8
Procedure, shortened: (§1)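 Male mice, 6 weeks, implanted subcutaneously in the right axilla with washed HCa-F ascites cells (2.0–2.3×10^7 cells/mL, 0.01 mL/g). At a longest tumour diameter of about 14–16 mm, mice randomised to six groups of eight. Dosing 2 mg/kg RBG-equivalent (5-fluorouracil 2 mg/kg) by tail vein, daily for 7 days, in 20% PEG400/saline vehicle. Volume V=a²×b/2 measured before and after dosing. Tumours weighed; IR from mean weights versus vehicle control. Tumour RBG measured in saline homogenates.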

In vitro drug release = assay type: physicochemical; conditions: raw RBG
[1] = system: various malignant tumors, such as human hepatocellular carcinoma cells (Bel7402) and human cervical carcinoma cells (HeLa); conditions: e.g. Bel7402, HeLa; cited from earlier work
LD50 = test: LD50; set-up: species or system mice; conditions: male, Kunming, mouse, in vivo, iv
[2] = In vivo RBG concentrations in plasma and organs, liver-targeting indexes; set-up: species or system Kunming mice; conditions: for AUC: iv
Procedure, shortened: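 Male Kunming mice, 6 weeks, about 20.9 g, fasted overnight. Single tail-vein dose of 2 mg/kg RBG-equivalent, given as sonicated nanoparticle suspension or as solution, both in 20% PEG400/saline. Ten mice per group sampled at 0.08–24 h: cardiac blood, liver, heart, spleen, lung and kidney. RBG measured by RP-HPLC. AUC0–24 h by trapezoid method. Re is the AUC ratio of formulation to solution; Te is the liver AUC over the non-target organ AUC.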

[3] = In vivo therapeutic effect in HCa-F solid tumor-bearing mice; conditions: male, mouse, tumor, intravenous, 2 mg/kg
Procedure, shortened: as §1

O=c1[nH]cc(F)c(=O)[nH]1 [FS, 5-fluorouracil]
Cell ratio, apoptotic cells (HepG2 cells; 20 μg/mL): 14.2±1.2% | Cell ratio, necrotic cells (HepG2 cells; 20 μg/mL): 22.3±1.6% | Cell ratio, survival cells (HepG2 cells; 20 μg/mL): 63.5±2.0% | IR (tumor growth inhibition rate) (HCa-F cells): 37.19% | Number of natural deaths (HCa-F cells): 1 | Tumor weight (HCa-F cells): 3.26 ± 0.74 g | Volume growth (incremental tumor volume) (HCa-F cells): 3.05±0.72 ^* cm^3

C[C@]12CC[C@H](O)C[C@H]1CC[C@@H]1[C@@H]2CC[C@]2(C)[C@@H](c3ccc(=O)oc3)C[C@H]3O[C@]132 [RBG, Resibufogenin]
Release in the first 2 days (In vitro drug release): 98.78% | IC50 [1]: 1 to 50 nM

C[C@]12CC[C@H](O)C[C@H]1CC[C@@H]1[C@@H]2CC[C@]2(C)[C@@H](c3ccc(=O)oc3)C[C@H]3O[C@]132 [RS, Resibufogenin]
Cell ratio, apoptotic cells (HepG2 cells; 1.2 μg/mL): 21.8±1.5% | Cell ratio, necrotic cells (HepG2 cells; 1.2 μg/mL): 1.6±0.8% | Cell ratio, survival cells (HepG2 cells; 1.2 μg/mL): 76.6±2.2% | Cell ratio, apoptotic cells (HepG2 cells; 5 μg/mL): 33.6±1.6 % | Cell ratio, necrotic cells (HepG2 cells; 5 μg/mL): 0.6±0.5% | Cell ratio, survival cells (HepG2 cells; 5 μg/mL): 65.8±2.7% | Cell ratio, apoptotic cells (HepG2 cells; 20 μg/mL): 45.4±1.7 % | Cell ratio, necrotic cells (HepG2 cells; 20 μg/mL): 0.4±0.4% | Cell ratio, survival cells (HepG2 cells; 20 μg/mL): 54.2±1.9% | LD50 (LD50): 18.9 mg/kg | Te (targeting efficiency), liver versus heart ([2]; AUC liver / AUC heart): 0.6 | Te (targeting efficiency), liver versus kidney ([2]; AUC liver / AUC kidney): 0.8 | Te (targeting efficiency), liver versus lung ([2]; AUC liver / AUC lung): 0.8 | Te (targeting efficiency), liver versus spleen ([2]; AUC liver / AUC spleen): 1.0 | Te (targeting efficiency), overall statement ([2]; liver versus plasma and other organs): < 1 | AUC ([2]; male, Kunming, mouse, heart, 2 mg/kg): 3700 ± 900 ng·h/mL | AUC ([2]; male, Kunming, mouse, kidney, 2 mg/kg): 2700 ± 1000 ng·h/mL | AUC ([2]; male, Kunming, mouse, liver, 2 mg/kg): 2100 ± 900 ng·h/mL | Kp ([2]; male, Kunming, mouse, liver/plasma, intravenous, 2 mg/kg): 0.1 | AUC ([2]; male, Kunming, mouse, lung, 2 mg/kg): 2500 ± 800 ng·h/mL | AUC ([2]; male, Kunming, mouse, plasma, 2 mg/kg): 18600 ± 2100 ng·h/mL | AUC ([2]; male, Kunming, mouse, spleen, 2 mg/kg): 2200 ± 600 ng·h/mL | Retention (slow release) time of RBG in liver ([2]; mice, iv 2 mg/kg RBG): 1 h | IR (tumor growth inhibition rate) (HCa-F cells): 31.60% | Number of natural deaths (HCa-F cells): 2 | Tumor weight (HCa-F cells): 3.55 ± 0.71 g | Volume growth (incremental tumor volume) (HCa-F cells): 3.16±0.78 cm^3 | MRBG in tumor (HCa-F cells; after 7 days of administration, n=6): 0.19 ± 0.08 µg | concentration at 7 days [3]: 50 ± 20 ng/g
